Measurements taken from ChEMBL document CHEMBL1821703, “Anthraquinone derivatives induce G2/M cell cycle arrest and apoptosis in NTUB1 cells” (Bioorg Med Chem, 2011).
Calls of active or inactive are those of the source. No cut-off for these calls is given here.

Legend:
PC-3 [1] = assay: Cytotoxicity against human PC3 cells after 72 hrs by MTT assay; type: functional; conditions: PC-3, 72 h, read-out: ED50 (the source's name)
How it was run: (§1)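 Cells seeded at 1000/well (NTUB1, PC3) or 5000/well (SV-HUC1), incubated overnight at 37 °C, then exposed to graded concentrations for 72 h. Compounds were made up in DMSO and diluted in medium to 0.1% DMSO. MTT (2 mg/mL in PBS) added for 3 h, formazan dissolved in DMSO, absorbance read at 540 nm. Viability expressed as % of control; IC50 by median-effect analysis.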

NTUB1 [2] = assay: Induction of ROS production in human NTUB1 cells using H2DCFDA staining after 24 hrs by flow cytometry analysis; type: functional, cell-based
How it was run: (§2)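 NTUB1 cells treated 24 h with compounds, 20 µM cisplatin or 1 mM NAC. 10 µM H₂DCFDA added 30 min before harvest. Cells trypsinized, washed with PBS, and DCF green fluorescence read at once by FACScan flow cytometry through a 525-nm band-pass filter. Increase expressed with control set at 0%; three independent experiments.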

[3] = Cytotoxicity against human NTUB1 cells after 72 hrs by MTT assay; type: functional; conditions: NTUB1, 72 h, read-out: ED50 (the source's name); how it was run: as §1
PC-3 [4] = assay: Cytotoxicity against human PC3 cells at >30 uM after 72 hrs by MTT assay; type: functional; how it was run: as §1
[5] = Cytotoxicity against human NTUB1 cells at >30 uM after 72 hrs by MTT assay; type: functional; how it was run: as §1
PC-3 [6] = assay: Cytotoxicity against human PC3 cells at >50 uM after 72 hrs by MTT assay; type: functional; how it was run: as §1
[7] = Cytotoxicity against human NTUB1 cells at >50 uM after 72 hrs by MTT assay; type: functional; how it was run: as §1
[8] = Cytotoxicity against human NTUB1 cells assessed as cell viability at 1 mM after 72 hrs by MTT assay relative to control; type: functional; conditions: NTUB1, 72 h, read-out: Activity
How it was run: (§3)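 NTUB1 cells seeded at 1000/well, incubated overnight, then exposed 72 h to 1 mM NAC alone or to compound with NAC. MTT added for 3 h, formazan dissolved in DMSO, absorbance read at 540 nm. Viability expressed relative to untreated control; mean ± SD (n = 3) from one experiment in triplicate.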

NTUB1 [9] = assay: Induction of ROS production in human NTUB1 cells using H2DCFDA staining at 1 mM after 24 hrs by flow cytometry analysis; type: functional, cell-based; how it was run: as §2
NTUB1 [10] = assay: Induction of morphological changes in human NTUB1 cells assessed as increase of tetraploid DNA level using DAPI staining at 20 uM after 24 hrs by immunofluorescence microscopic analysis; type: functional, cell-based
How it was run: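 3 × 10⁵ NTUB1 cells per 6-cm dish treated 24 h. Fixed in 2% formaldehyde/PBS for 20 min, then cold methanol (−20 °C) for 3 min. Stained with DAPI 1 h at room temperature in the dark and examined by fluorescence microscopy.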

[11] = Cell cycle arrest in human NTUB1 cells assessed as accumulation at S phase at 20 uM after 24 hrs using propidium iodide staining by flow cytometry analysis (reference value: 22.61%); type: functional, cell-based
How it was run: (§4)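 3 × 10⁵ NTUB1 cells per 6-cm dish, treated 24 h (medium-only control). Cells then stained with 50 µg/mL propidium iodide plus 50 µg/mL RNase A in PBS, 30 min at room temperature. DNA content read by FACScan flow cytometry; sub-G1 content taken as apoptosis. Values are mean ± SD of four independent experiments.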

NTUB1 [12] = assay: Induction of ROS production in human NTUB1 cells using H2DCFDA staining at 20 uM after 24 hrs by flow cytometry analysis in presence of 1 mM of NAC; type: functional, cell-based
NTUB1 [13] = assay: Induction of up-regulation p21 expression in human NTUB1 cells at 20 uM after 24 hrs by Western blot analysis; type: functional, cell-based
How it was run: (§5)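 NTUB1 cells exposed 24 h, trypsinized, and resuspended in PBS. Lysed by boiling twice for 10 min in 2× sample buffer, separated by SDS–PAGE, and semi-dry blotted to nitrocellulose. Membranes blocked in 5% skimmed milk in TBST, probed with primary antibodies overnight at 4 °C, then secondary antibody 1 h at room temperature. ECL chemiluminescence detection; GAPDH as internal control.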

[14] = Cell cycle arrest in human NTUB1 cells assessed as accumulation at G2/M phase at 20 uM after 24 hrs using propidium iodide staining by flow cytometry analysis (reference value: 18.61%); type: functional, cell-based; how it was run: as §4
NTUB1 [15] = assay: Increase of p53 protein expression in human NTUB1 cells at 10 to 20 uM after 24 hrs by Western blot analysis; type: functional, cell-based; how it was run: as §5
NTUB1 [16] = assay: Induction of up-regulation cyclin B1 expression in human NTUB1 cells at 20 uM after 24 hrs by Western blot analysis; type: functional, cell-based; how it was run: as §5
[17] = Cell cycle arrest in human NTUB1 cells assessed as accumulation at S phase at 10 uM after 24 hrs using propidium iodide staining by flow cytometry analysis (reference value: 22.61%); type: functional, cell-based; how it was run: as §4
[18] = Cytotoxicity against human NTUB1 cells assessed as cell viability at 10 uM after 72 hrs by MTT assay relative to control; type: functional; conditions: NTUB1, 72 h, read-out: Activity; how it was run: as §1
[19] = Cell cycle arrest in human NTUB1 cells assessed as accumulation at sub-G1 phase at 10 uM after 24 hrs using propidium iodide staining by flow cytometry analysis (reference value: 1.96%); type: functional, cell-based; how it was run: as §4
[20] = Cell cycle arrest in human NTUB1 cells assessed as accumulation at G1 phase at 20 uM after 24 hrs using propidium iodide staining by flow cytometry analysis (reference value: 56.06%); type: functional, cell-based; how it was run: as §4
[21] = Decrease of Bax protein expression in human NTUB1 cells at 10 to 20 uM after 24 hrs by Western blot analysis; type: functional, cell-based; how it was run: as §5
[22] = Cell cycle arrest in human NTUB1 cells assessed as accumulation at G1 phase at 10 uM after 24 hrs using propidium iodide staining by flow cytometry analysis (reference value: 56.06%); type: functional, cell-based; how it was run: as §4
[23] = Cytotoxicity against human NTUB1 cells assessed as cell viability at 20 uM after 72 hrs by MTT assay relative to control in presence of 1 mM of NAC; type: functional; how it was run: as §3
NTUB1 [24] = assay: Induction of down-regulation cyclin B1 expression in human NTUB1 cells at 10 uM after 24 hrs by Western blot analysis; type: functional, cell-based; how it was run: as §5
[25] = Cytotoxicity against human NTUB1 cells assessed as cell viability at 20 uM after 72 hrs by MTT assay relative to control; type: functional; conditions: NTUB1, 72 h, read-out: Activity; how it was run: as §1
[26] = Cell cycle arrest in human NTUB1 cells assessed as accumulation at G2/M phase at 10 uM after 24 hrs using propidium iodide staining by flow cytometry analysis (reference value: 18.61%); type: functional, cell-based; how it was run: as §4
[27] = Cytotoxicity against human NTUB1 cells assessed as cell viability at 10 uM after 72 hrs by MTT assay relative to control in presence of 1 mM of NAC; type: functional; how it was run: as §3
NTUB1 [28] = assay: Induction of up-regulation p21 expression in human NTUB1 cells at 10 uM after 24 hrs by Western blot analysis; type: functional, cell-based; how it was run: as §5
[29] = Cell cycle arrest in human NTUB1 cells assessed as accumulation at sub-G1 phase at 20 uM after 24 hrs using propidium iodide staining by flow cytometry analysis (reference value: 1.96%); type: functional, cell-based; how it was run: as §4
[30] = Cytotoxicity against human SV-HUC1 cells at 3 to 10 uM after 72 hrs by MTT assay; type: cell-based; conditions: sv-huc1, 72 h; how it was run: as §1

Compound: O=C1c2ccccc2C(=O)c2c(O)cc(OCCCN3CCOCC3)cc21
- EC50 (PC-3 [1]): 17.7 µM
- Activity (NTUB1 [2]): Active
- EC50 [3]: 20.4 µM

Compound: CCOC(=O)N1CCN(CCCOc2cc(O)c3c(c2)C(=O)c2ccccc2C3=O)CC1
- EC50 (PC-3 [1]): > 30 µM
- Activity (NTUB1 [2]): Active
- inhibition (INH) (PC-3 [4]): 12.44%
- EC50 [3]: 50.9 µM

Compound: CN1CCN(CCCOc2cc(O)c3c(c2)C(=O)c2ccccc2C3=O)CC1
- EC50 (PC-3 [1]): > 50 µM
- inhibition (INH) [5]: 15.54%
- inhibition (INH) (PC-3 [6]): 44.36%
- EC50 [3]: > 30 µM

Compound: O=C1c2ccccc2C(=O)c2c(O)cc(OCCCN3CCCCC3)cc21
- EC50 (PC-3 [1]): 28.5 µM
- EC50 [3]: 32.6 µM

Compound: CC(O)CNCCCOc1cc(O)c2c(c1)C(=O)c1ccccc1C2=O (configuration not stated)
- EC50 (PC-3 [1]): 9.07 µM
- EC50 [3]: 12 µM

Compound: CCNCCCOc1cc(O)c2c(c1)C(=O)c1ccccc1C2=O
- EC50 (PC-3 [1]): > 50 µM
- inhibition (INH) [7]: 23.2%
- inhibition (INH) (PC-3 [6]): 19.2%
- EC50 [3]: > 50 µM

Compound: O=C1c2ccccc2C(=O)c2c(O)cc(OCCCN3CCN(CCO)CC3)cc21
- EC50 (PC-3 [1]): > 50 µM
- inhibition (INH) [7]: 18.75%
- inhibition (INH) (PC-3 [6]): 18.54%
- EC50 [3]: > 50 µM

Compound: CC(=O)N[C@@H](CS)C(=O)O [ACETYLCYSTEINE]
- viability at 1000 µM [8]: 96.3%
- Activity (NTUB1 [9]): inactive

Compound: CN(CCO)CCCOc1cc(O)c2c(c1)C(=O)c1ccccc1C2=O
- EC50 (PC-3 [1]): 8.89 µM
- EC50 [3]: 12.3 µM

Compound: CCNCCCOc1ccc2c(c1)C(=O)c1ccccc1C2=O
- EC50 (PC-3 [1]): 22.9 µM
- EC50 [3]: 24.4 µM

Compound: O=C1c2ccccc2C(=O)c2c(O)cc(OCCCNC3CCCCC3)cc21
- EC50 (PC-3 [1]): 9.12 µM
- EC50 [3]: 8.37 µM

Compound: O=C1c2ccccc2C(=O)c2c(O)cc(OCCCN3CCCC3)cc21
- Activity (NTUB1 [10]): Active
- EC50 (PC-3 [1]): 7.64 µM
- Activity [11]: 21.9%
- Activity (NTUB1 [12]): inactive
- Activity (NTUB1 [13]): Active
- Activity [14]: 29.6%
- Activity (NTUB1 [15]): Active
- Activity (NTUB1 [2]): Active
- Activity (NTUB1 [16]): Active
- Activity [17]: 25.3%
- viability at 10 µM [18]: 57%
- Activity [19]: 2.47%
- Activity [20]: 36.6%
- Activity [21]: Active
- Activity [22]: 51.4%
- Activity [23]: 17.1%
- Activity (NTUB1 [24]): Active
- viability at 20 µM [25]: 13.1%
- Activity [26]: 19.2%
- Activity [27]: 57.4%
- Activity (NTUB1 [28]): Active
- Activity [29]: 4.69%
- Activity [30]: Non-toxic
- EC50 [3]: 9.72 µM

Compound: CCCNCCCOc1cc(O)c2c(c1)C(=O)c1ccccc1C2=O
- EC50 (PC-3 [1]): 14 µM
- EC50 [3]: 18.9 µM
